From ChEMBL document CHEMBL4033712, “Synthesis and biological evaluation of new C-12(α/β)-(N-) sulfamoyl-phenylamino-14-deoxy-andrographolide derivatives as potent anti-cancer agents” (Bioorg Med Chem Lett, 2017) come the findings set out here.

In one data set the test system is OVCAR-5. Briefly: Growth inhibition of human OVCAR5 cells incubated for 48 hrs by sulforhodamine B assay. The data set is classed as functional. Particulars: OVCAR-5, 48 h. The method, boiled down:
(§1)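 NCI-60 five-dose screen at 0.01, 0.1, 1, 10 and 100 µM, 48 h incubation, sulforhodamine B end point. GI50 (50% decrease in net growth), TGI (total growth inhibition) and LC50 (net 50% loss of initial cells) taken from log concentration versus % growth inhibition curves.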
Background: In SRB staining, fixed cells bind dye roughly in proportion to their protein.

The subject of a further data set is NHDF. Briefly: (§2) Growth inhibition of human NHDF after 72 hrs by CellTiter-Glo luminescent cell viability assay. The data set is classed as cell-based. Particulars: nhdf, 72 h. (In general: In ATP-based viability assays light output follows the ATP content of the culture.)
The next data set has as its system RPMI-8226. Description: Growth inhibition of human RPMI8226 cells incubated for 48 hrs by sulforhodamine B assay. Type of data set: functional. Particulars: RPMI-8226, 48 h; for CC50: read-out: LC50 (the source's name). The method, boiled down: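 NCI 60 human tumour cell line panel, five-dose study at 0.01, 0.1, 1, 10 and 100 µM, 48 h incubation. Sulforhodamine B protein-binding dye end point. GI50 (50% decrease in net cell growth), TGI (total growth inhibition) and LC50 (net 50% loss of initial cells) read from log concentration versus % growth inhibition curves.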

The subject of a further data set is Malme-3M. Briefly: Growth inhibition of human MALME-3M cells incubated for 48 hrs by sulforhodamine B assay. The data set is classed as functional. In outline:
as §1

Data set [1] can be described thus: as §2. The data set is classed as cell-based. Particulars: NHDF cells.

Regarding `C=C1CC[C@@H]2[C@](C)(COC(C)=O)[C@H](OC(C)=O)CC[C@@]2(C)[C@H]1CC(Nc1ccc(S(=O)(=O)Nc2ncccn2)cc1)C1=CCOC1=O` (stereo partly drawn), in the data set with OVCAR-5, it took 1.98 µM to inhibit growth by half (GI50), the LC50 (concentration causing net 50% loss of initial cells) was 7.47 µM and the TGI (commonly the concentration at which net growth stops) came out at 3.85 µM. In addition, in the data set on NHDF, the “growth inhibition (GI)” value is on record as “Non-Toxic”. Further, in the data set on RPMI-8226, the GI50 (in general, the concentration giving 50% growth inhibition) was 0.54 µM; the total growth inhibition concentration (TGI) came out at 3.12 µM; the CC50 was more than 100 µM.
For `C=C1CC[C@@H]2[C@](C)(COC(C)=O)[C@H](OC(C)=O)CC[C@@]2(C)[C@H]1CC(Nc1ccc(S(=O)(=O)Nc2ccc(Cl)nn2)cc1)C1=CCOC1=O` (stereo partly drawn), in the data set with Malme-3M, the GI50 is 1.72 µM and net growth stopped (TGI) at 3.9 µM. Moreover, the CC50 with Malme-3M (read-out: LC50 (the source's name)) was 8.84 µM. In the data set with OVCAR-5, this molecule gave a GI50 of 2.01 µM, an LC50 (concentration causing net 50% loss of initial cells) of 8.63 µM and a TGI of 4.16 µM. In addition, the GI50 at 72 h in data set [1] turned out to be 1.54 µM. In addition, in the data set with NHDF, the LC50 (usually the concentration that kills 50% of the test population) was determined as 3.496358 µM. In the data set on RPMI-8226, it took 0.44 µM to inhibit growth by half (GI50), the TGI is 3.04 µM and the CC50 was more than 100 µM.
In the data set with OVCAR-5, `C=C1CC[C@@H]2[C@](C)(COC(C)=O)[C@H](OC(C)=O)CC[C@@]2(C)[C@H]1CC(Nc1ccc(S(=O)(=O)Nc2nccc(C)n2)cc1)C1=CCOC1=O` (stereo partly drawn) gave a GI50 of 3.86 µM, an LC50 (concentration causing net 50% loss of initial cells) of 42.2 µM and a TGI of 12.8 µM. In the data set with RPMI-8226, the GI50 turned out to be 1.95 µM, the TGI is 6.84 µM and the CC50 is more than 100 µM.
`C=C1CC[C@@H]2[C@](C)(COC(C)=O)[C@H](OC(C)=O)CC[C@@]2(C)[C@H]1CC(Nc1ccc(S(=O)(=O)Nc2nccs2)cc1)C1=CCOC1=O` (stereo partly drawn): in the data set on OVCAR-5, halving of growth (GI50) required 4.82 µM, the LC50 (concentration causing net 50% loss of initial cells) was found to be 46.9 µM and the TGI is 17.6 µM. Further, in the data set with RPMI-8226, halving of growth (GI50) required 2.49 µM, the TGI is 7.62 µM and the CC50 is more than 100 µM.
In the data set with Malme-3M, `C=C1CC[C@@H]2[C@](C)(COC(C)=O)[C@H](OC(C)=O)CC[C@@]2(C)[C@H]1CC(Nc1ccc(S(=O)(=O)Nc2cc(C)on2)cc1)C1=CCOC1=O` (stereo partly drawn) came in with a GI50 of 1.89 µM and a TGI of 4 µM. Besides, in the data set with OVCAR-5, the GI50 was found to be 2.16 µM, the LC50 (concentration causing net 50% loss of initial cells) stood at 7.61 µM and total growth inhibition (TGI) required 4.05 µM. Also, in the data set with RPMI-8226, the GI50 came out at 1.54 µM, the TGI amounted to 5.42 µM and the CC50 was more than 100 µM.
